How the values were obtained:
Histone deacetylase 1 = Histone deacetylase 1 (Homo sapiens, UniProt Q13547); experiment: Inhibition of HDAC1 (unknown origin) using Boc-Lys (acetyl)-AMC as substrate preincubated for 30 mins before substrate addition measured after 20 mins by UV-vis spectrophotometer analysis
[1] = Antiproliferative activity against human KG1 cells after 48 hrs by MTT assay; assay type: functional, cell-based; settings: KG-1, 48 h
MCF7 = experiment: Antiproliferative activity against human MCF7 cells after 48 hrs by MTT assay; assay type: functional, cell-based; settings: MCF7, 48 h
Mus musculus [2] = experiment: Toxicity in human H7402 cells xenografted mouse assessed as change in toxic effect at 60 mg/kg/day, po for 16 days; assay type: organism-based; settings: in vivo, 384 h
In short: (§1)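 H7402 subcutaneous xenograft in male athymic nude mice, seven per group, started once tumors reached about 140 mm³. Compound given daily by gavage for 16 days; controls received an equal volume of PBS. Body weight recorded every three days, and toxicity monitored during treatment.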

[3] = Antiproliferative activity against human 3AO cells after 48 hrs by MTT assay; assay type: functional, cell-based
PC-3 = experiment: Antiproliferative activity against human PC3 cells after 48 hrs by MTT assay; assay type: functional, cell-based; settings: PC-3, 48 h
K562 = experiment: Antiproliferative activity against human K562 cells after 48 hrs by MTT assay; assay type: functional, cell-based; settings: K562, 48 h
HeLa = experiment: Antiproliferative activity against human HeLa cells after 48 hrs by MTT assay; assay type: functional, cell-based
Histone deacetylase 3 = Histone deacetylase 3 (Homo sapiens, UniProt O15379); experiment: Inhibition of HDAC3 (unknown origin) using Boc-Lys (acetyl)-AMC as substrate preincubated for 30 mins before substrate addition measured after 20 mins by UV-vis spectrophotometer analysis
HEL = experiment: Antiproliferative activity against human HEL cells after 48 hrs by MTT assay; assay type: functional, cell-based
Mus musculus [4] = experiment: Toxicity in human H7402 cells xenografted mouse assessed as change in body weight at 60 mg/kg/day, po for 16 days; assay type: organism-based; settings: in vivo, 384 h; in short: as §1
HCT-116 = experiment: Antiproliferative activity against human HCT116 cells after 48 hrs by MTT assay; assay type: functional, cell-based; settings: HCT-116, 48 h
U-937 = experiment: Antiproliferative activity against human U937 cells after 48 hrs by MTT assay; assay type: functional, cell-based; settings: U-937, 48 h
[5] = Antiproliferative activity against human H7402 cells after 48 hrs by MTT assay; assay type: functional, cell-based; settings: H7402, 48 h
In short: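 Cells kept in RPMI1640 with 10% FBS at 37 °C, 5% CO2. Seeded 5000 per well and allowed at least 4 h to settle, then exposed to a range of compound concentrations for 48 h. 1% MTT solution added for 4 h, formazan dissolved in DMSO over 15 min, OD read at 570 nm. Values are the mean of three experiments.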

MDA-MB-231 = experiment: Antiproliferative activity against human MDA-MB-231 cells after 48 hrs by MTT assay; assay type: functional, cell-based; settings: MDA-MB-231, 48 h
[6] = Antiproliferative activity against human ES2 cells after 48 hrs by MTT assay; assay type: functional, cell-based; settings: ES-2, 48 h
[7] = biological target: T1, Protein deacetylase HDAC6 (Homo sapiens, UniProt Q9UBN7); experiment: Inhibition of HDAC6 (unknown origin) using Boc-Lys (acetyl)-AMC as substrate preincubated for 30 mins before substrate addition measured after 20 mins by UV-vis spectrophotometer analysis
T1 sequence (Q9UBN7 whole entry): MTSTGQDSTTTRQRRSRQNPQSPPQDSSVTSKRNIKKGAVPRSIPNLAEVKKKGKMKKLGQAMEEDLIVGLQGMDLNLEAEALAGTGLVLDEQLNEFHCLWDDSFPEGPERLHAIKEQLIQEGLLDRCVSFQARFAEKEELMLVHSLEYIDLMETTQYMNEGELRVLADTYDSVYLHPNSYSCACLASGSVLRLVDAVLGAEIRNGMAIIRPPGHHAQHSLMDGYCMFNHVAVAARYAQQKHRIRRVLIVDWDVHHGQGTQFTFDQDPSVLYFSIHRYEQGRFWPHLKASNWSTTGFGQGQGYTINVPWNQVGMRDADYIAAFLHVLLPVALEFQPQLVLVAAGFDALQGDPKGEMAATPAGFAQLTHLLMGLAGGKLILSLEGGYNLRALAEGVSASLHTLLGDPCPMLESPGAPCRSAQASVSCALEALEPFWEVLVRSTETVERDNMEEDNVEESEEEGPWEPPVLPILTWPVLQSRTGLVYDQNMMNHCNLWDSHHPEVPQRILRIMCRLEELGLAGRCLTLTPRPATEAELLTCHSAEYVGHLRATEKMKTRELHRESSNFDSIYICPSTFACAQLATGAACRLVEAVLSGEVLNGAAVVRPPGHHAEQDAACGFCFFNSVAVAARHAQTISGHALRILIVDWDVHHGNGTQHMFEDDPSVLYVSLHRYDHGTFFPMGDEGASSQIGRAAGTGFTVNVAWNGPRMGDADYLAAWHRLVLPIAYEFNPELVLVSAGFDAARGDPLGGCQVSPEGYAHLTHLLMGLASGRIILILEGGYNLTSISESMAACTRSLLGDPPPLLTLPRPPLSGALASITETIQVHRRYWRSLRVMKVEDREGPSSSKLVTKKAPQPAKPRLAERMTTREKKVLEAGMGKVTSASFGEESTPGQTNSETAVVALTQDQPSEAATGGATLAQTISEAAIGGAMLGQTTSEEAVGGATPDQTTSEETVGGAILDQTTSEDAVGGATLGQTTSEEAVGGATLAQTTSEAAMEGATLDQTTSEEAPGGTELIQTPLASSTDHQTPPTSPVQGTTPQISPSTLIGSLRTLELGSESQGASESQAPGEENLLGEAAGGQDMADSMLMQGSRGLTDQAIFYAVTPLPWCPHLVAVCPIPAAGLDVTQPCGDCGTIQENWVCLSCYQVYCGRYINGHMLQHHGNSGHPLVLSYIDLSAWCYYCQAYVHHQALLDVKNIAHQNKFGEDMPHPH

[8] = Antitumor activity against human H7402 cells xenografted in mouse assessed as tumor increment ratio at 60 mg/kg/day, po for 16 days relative to control; assay type: functional
In short: (§2)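 Male athymic nude mice, 4-6 weeks old, inoculated subcutaneously in the right axilla with 6.88×10^7 H7402 cells. After 8 days, at about 140 mm³ mean tumor volume, mice were randomized to groups of seven. Daily gavage for 16 days; controls received an equal volume of PBS. Tumors were measured by caliper every three days, V=ab²/2. T/C% = treated RTV/control RTV, where RTV = Vt/V0. Two-tailed t test.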

[9] = biological target: Histone deacetylase (HDAC1 and HDAC2) (Homo sapiens, UniProt Q13547+Q92769); experiment: Inhibition of HDAC1/2 in human HeLa cell nuclear extract using Boc-Lys (acetyl)-AMC as substrate preincubated for 30 mins before substrate addition measured after 20 mins by UV-vis spectrophotometer analysis; assay type: cell-based
[10] = Antitumor activity against human H7402 cells xenografted in mouse assessed as tumor increment ratio at 100 mg/kg/day, po for 16 days relative to control; assay type: functional; in short: as §2
Mus musculus [11] = experiment: Toxicity in human H7402 cells xenografted mouse assessed as change in body weight at 100 mg/kg/day, po for 16 days; assay type: organism-based; settings: in vivo, 384 h; in short: as §1
Mus musculus [12] = experiment: Toxicity in human H7402 cells xenografted mouse assessed as change in toxic effect at 100 mg/kg/day, po for 16 days; assay type: organism-based; settings: in vivo, 384 h; in short: as §1

Chain of Histone deacetylase 1 (Q13547 whole entry): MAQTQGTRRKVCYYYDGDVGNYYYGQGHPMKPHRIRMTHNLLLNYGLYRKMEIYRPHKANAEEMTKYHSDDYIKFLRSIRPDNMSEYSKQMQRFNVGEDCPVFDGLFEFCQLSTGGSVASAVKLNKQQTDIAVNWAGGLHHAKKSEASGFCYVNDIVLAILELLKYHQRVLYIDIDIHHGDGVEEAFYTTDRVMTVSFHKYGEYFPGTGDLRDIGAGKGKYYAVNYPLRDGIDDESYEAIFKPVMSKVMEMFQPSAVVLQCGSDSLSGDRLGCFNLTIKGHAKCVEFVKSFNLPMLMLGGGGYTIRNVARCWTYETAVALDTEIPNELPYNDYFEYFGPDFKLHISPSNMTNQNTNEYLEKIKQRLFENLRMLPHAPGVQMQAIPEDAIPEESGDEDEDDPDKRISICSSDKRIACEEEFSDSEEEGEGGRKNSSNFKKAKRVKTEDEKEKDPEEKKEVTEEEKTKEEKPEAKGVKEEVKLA
Chain of Histone deacetylase 3 (O15379 whole entry): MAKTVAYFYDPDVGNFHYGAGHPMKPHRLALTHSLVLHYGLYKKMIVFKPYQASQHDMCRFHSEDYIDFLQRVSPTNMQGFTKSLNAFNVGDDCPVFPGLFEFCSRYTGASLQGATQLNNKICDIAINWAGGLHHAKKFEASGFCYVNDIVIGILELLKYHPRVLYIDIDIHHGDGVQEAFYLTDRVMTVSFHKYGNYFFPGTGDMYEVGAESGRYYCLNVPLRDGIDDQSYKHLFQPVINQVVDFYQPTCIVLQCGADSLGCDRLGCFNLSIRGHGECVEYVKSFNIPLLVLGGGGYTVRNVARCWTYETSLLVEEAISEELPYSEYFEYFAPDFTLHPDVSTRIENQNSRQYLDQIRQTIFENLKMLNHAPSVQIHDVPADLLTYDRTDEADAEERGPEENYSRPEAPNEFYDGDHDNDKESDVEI

Compound	IC50 (MCF7) [µM]	IC50 (PC-3) [µM]	IC50 (K562) [µM]	IC50 (HeLa) [µM]	IC50 (HCT-116) [µM]	IC50 (U-937) [µM]	IC50 (MDA-MB-231) [µM]	IC50 [9] [µM]	IC50 [1] [µM]	IC50 [3] [µM]	IC50 (HEL) [µM]	IC50 [5] [µM]	IC50 [6] [µM]	further results
O=C(CN1C(=O)C2(OCCO2)c2ccccc21)Nc1ccc(C(=O)NO)cc1								0.31						
O=C(CN1C(=O)C2(OCCCCO2)c2cc(Cl)ccc21)Nc1ccc(C(=O)NO)cc1	25	11.6	7.23	36.1	42.4	1.49	36.4	0.0373	10.1	23.6	1.29	5.34	25.3	
O=C(CN1C(=O)C2(OCCO2)c2cc(Br)ccc21)Nc1ccc(C(=O)NO)cc1								0.12						
O=C(CCCCCCC(=O)Nc1ccccc1)NO [VORINOSTAT]												10.1		T/C [10]: 75.53%; Activity (Mus musculus [11]): Non-toxic; Activity (Mus musculus [12]): Non-toxic
O=C(CN1C(=O)C2(OCCO2)c2cc(Cl)ccc21)Nc1ccc(C(=O)NO)cc1								0.37						
O=C(CCCNC(=O)CN1C(=O)C2(OCCO2)c2cc(Br)ccc21)NO								0.92						
O=C(CNC(=O)CN1C(=O)C2(OCCO2)c2cc(Br)ccc21)NO								> 50						
O=C(CN1C(=O)C2(OCCCO2)c2cc(Br)ccc21)Nc1ccc(C(=O)NO)cc1	8.58	11	1.94	12.1	60.1	0.4	44.7	0.013	5.4	18.3	0.56	1.37	16.1	
O=C(CN1C(=O)C2(OCCCO2)c2cc(Cl)ccc21)Nc1ccc(C(=O)NO)cc1	28.4	21.9	5.32	11.3	41.9	2.09	57.1	0.0344	9.19	12.3	1.25	4.64	10.1	
O=C(CN1C(=O)C2(OCCO2)c2cc([N+](=O)[O-])ccc21)Nc1ccc(C(=O)NO)cc1								> 50						
COC(=O)c1ccc(NC(=O)CN2C(=O)C3(OCCCO3)c3cc(Br)ccc32)cc1								> 50						

The next lines start with results.

IC50 (MCF7) [µM]	IC50 (PC-3) [µM]	IC50 (K562) [µM]	IC50 (HeLa) [µM]	IC50 (HCT-116) [µM]	IC50 (U-937) [µM]	IC50 (MDA-MB-231) [µM]	IC50 [9] [µM]	Compound	IC50 [1] [µM]	IC50 [3] [µM]	IC50 (HEL) [µM]	IC50 [5] [µM]	IC50 [6] [µM]	further results
52.6	1.91	0.18	2.79	1.26	0.14	101	0.01013	O=C(CCN1C(=O)C2(OCCCO2)c2cc(Br)ccc21)Nc1ccc(C(=O)NO)cc1	0.32	3.25	0.33	5.33	2.8	IC50 (Histone deacetylase 1): 0.201 µM; Activity (Mus musculus [2]): Non-toxic; IC50 (Histone deacetylase 3): 0.025 µM; Activity (Mus musculus [4]): Non-toxic; IC50 [7]: 0.126 µM; T/C [8]: 62.5%
6.13	17.7	3.91	> 50	80.2	0.66	24.1	0.0216	O=C(CN1C(=O)C2(OCCCCO2)c2cc(Br)ccc21)Nc1ccc(C(=O)NO)cc1	5.49	27.2	0.64	0.75	3.6	
							0.28	Cc1ccc2c(c1)C1(OCCO1)C(=O)N2CC(=O)Nc1ccc(C(=O)NO)cc1						
							0.67	O=C(CCCCCNC(=O)CN1C(=O)C2(OCCO2)c2cc(Br)ccc21)NO						
13.7	7.93	0.39	22.2	1.1	0.22	126	0.0194	O=C(CCCN1C(=O)C2(OCCCO2)c2cc(Br)ccc21)Nc1ccc(C(=O)NO)cc1	0.42	21.4	0.34	0.58	6.02	
							0.19	O=C(CN1C(=O)C2(OCCO2)c2cc(F)ccc21)Nc1ccc(C(=O)NO)cc1						
							0.22	O=C(/C=C/c1ccc(NC(=O)CN2C(=O)C3(OCCO3)c3cc(Br)ccc32)cc1)NO						
5.23	4.43	0.44	26.6	0.64	1.08	82.7	0.31	Nc1ccccc1NC(=O)c1ccc(NC(=O)CN2C(=O)C3(OCCCO3)c3cc(Br)ccc32)cc1	5.92	9.71		1.95	6.49	
							> 50	O=C(CN1C(=O)C2(OCCCO2)c2cc(Br)ccc21)Nc1ccc(C(=O)O)cc1						

From ChEMBL document CHEMBL3593221, “Design, synthesis and preliminary biological evaluation of indoline-2,3-dione derivatives as novel HDAC inhibitors” (Bioorg Med Chem, 2015)
